In EPA's CvTdb concentration-time database:

How the values were obtained:
[1] = test system: Rat; assay: concentration in plasma after dosing; conditions: 1.5 h; dosed: Primidone; 80 mg/kg; oral; Male; F344
[2] = test system: Rat; assay: concentration in plasma after dosing; conditions: 9 h; dosed: Primidone; 130 mg/kg; oral; Female; F344
[3] = test system: Mouse; assay: concentration in plasma after dosing; conditions: 3 h; dosed: 2-Hydroxy-4-methoxybenzophenone; 250 mg/kg; oral; Female; B6C3F1
[4] = test system: Rat; assay: concentration in plasma after dosing; conditions: dosed: 2-Hydroxy-4-methoxybenzophenone, 100 mg/kg, oral, Female, F344
[5] = test system: Mouse; assay: concentration in plasma after dosing; conditions: 2.5 min; dosed: 2-Hydroxy-4-methoxybenzophenone; 250 mg/kg; oral; Male; B6C3F1
[6] = test system: Mouse; assay: concentration in plasma after dosing; conditions: 10 min; dosed: 2-Hydroxy-4-methoxybenzophenone; 50 mg/kg; iv; Male; B6C3F1
[7] = test system: Rat; assay: concentration in plasma after dosing; conditions: 6 h; dosed: 2-Hydroxy-4-methoxybenzophenone; 500 mg/kg; oral; Male; F344
[8] = test system: human; assay: concentration in blood after dosing; negative times count back from the end of exposure; conditions: dosed: trichloroethylene, 100 ppm, inhalation, duration: 4 hr, person
How it was run: (§1)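 A PubMed search, classifier screening and manual review identified published in vivo toxicokinetic studies, which together with two structured collections supplied concentration-versus-time and amount-versus-time points. Points were mostly digitised from plot screenshots with WebPlotDigitizer, otherwise copied from tables. Dose, route, subject details and medium were hand-curated from each paper, and sampling and analytical methods are those of the sources, often unreported.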

[9] = test system: Rat; assay: concentration in plasma after dosing; conditions: dosed: Methyleugenol, 37 mg/kg, oral, Male, F344/N
[10] = test system: Rat; assay: concentration in plasma after dosing; conditions: dosed: Methyleugenol, 37 mg/kg, iv, Female, F344
[11] = test system: Rat; assay: concentration in plasma after dosing; conditions: dosed: Methyleugenol, 37 mg/kg, iv, Male, F344
[12] = test system: Rat; assay: concentration in plasma after dosing; conditions: dosed: Methyleugenol, 37 mg/kg, iv, Male, F344; remark: listed apart in the source
[13] = test system: Rat; assay: concentration in plasma after dosing; conditions: 1.5 h; dosed: alpha-Thujone; 25 mg/kg; oral; Male; Harlan Sprague Dawley
[14] = test system: Rat; assay: concentration in brain after dosing; conditions: 6 h; dosed: alpha-Thujone; 25 mg/kg; oral; Male; Harlan Sprague Dawley
[15] = test system: Rat; assay: concentration in brain after dosing; conditions: 1.5 h; dosed: alpha-Thujone; 25 mg/kg; oral; Male; Harlan Sprague Dawley
[16] = test system: Rat; assay: concentration in brain after dosing; conditions: 5 min; dosed: alpha-Thujone; 50 mg/kg; oral; Female; Harlan Sprague Dawley
[17] = test system: Rat; assay: concentration in plasma after dosing; conditions: 1.5 h; dosed: alpha-Thujone; 25 mg/kg; oral; Male; Harlan Sprague Dawley; remark: listed apart in the source
[18] = test system: Rat; assay: concentration in plasma after dosing; conditions: 12 h; dosed: alpha-Thujone; 25 mg/kg; oral; Male; Harlan Sprague Dawley
[19] = test system: Rat; assay: concentration in plasma after dosing; conditions: 0.5 h; dosed: alpha-Thujone; 25 mg/kg; oral; Male; Harlan Sprague Dawley
[20] = test system: Rat; assay: concentration in brain after dosing; conditions: 1.5 h; dosed: alpha-Thujone; 25 mg/kg; oral; Male; Harlan Sprague Dawley; remark: listed apart in the source
[21] = test system: Rat; assay: concentration in plasma after dosing; conditions: 6 h; dosed: alpha-Thujone; 50 mg/kg; oral; Female; Harlan Sprague Dawley
[22] = test system: Rat; assay: concentration in brain after dosing; conditions: 5 min; dosed: alpha-Thujone; 25 mg/kg; oral; Male; Harlan Sprague Dawley
[23] = test system: Rat; assay: concentration in plasma after dosing; conditions: 2 min; dosed: alpha-Thujone; 50 mg/kg; oral; Male; Harlan Sprague Dawley
[24] = test system: human; conditions: dosed: trichloroethylene, 100 ppm, inhalation, duration: 4 hr, person
How it was run: as §1

[25] = test system: Rat; assay: concentration in liver after dosing; conditions: 192 h; dosed: Perfluorohexane-1-sulphonic acid – potassium salt; 16 mg/kg; oral; Female; Harlan Sprague Dawley
[26] = test system: Rat; assay: concentration in brain after dosing; conditions: 192 h; dosed: Perfluorohexane-1-sulphonic acid – potassium salt; 16 mg/kg; oral; Female; F344
[27] = test system: Rat; assay: concentration in kidney after dosing; conditions: 12 h; dosed: Perfluorohexane-1-sulphonic acid – potassium salt; 16 mg/kg; oral; Female; Harlan Sprague Dawley
[28] = test system: Rat; assay: concentration in liver after dosing; conditions: 12 h; dosed: Perfluorohexane-1-sulphonic acid – potassium salt; 16 mg/kg; oral; Female; Harlan Sprague Dawley
[29] = test system: Rat; assay: concentration in plasma after dosing; conditions: 20 h; dosed: Pyridine; 25 mg/kg; oral; Male; F344
[30] = test system: Rat; assay: concentration in plasma after dosing; conditions: 2 min; dosed: Pyridine; 10 mg/kg; iv; Male; F344
[31] = test system: Rat; assay: concentration in plasma after dosing; conditions: dosed: Pyridine, 5 mg/kg, oral, Male, F344

CCC1(c2ccccc2)C(=O)NCNC1=O [Primidone]
Conditions | concentration in plasma [ng/mL]
[1] | 35000
[2] | 52500

O=C(c1ccccc1)c1ccc(O)cc1O [2,4-Dihydroxybenzophenone]
Conditions | concentration in plasma [ng/mL]
[3] | 162
[5] | 149
[6] | 3890
[7] | 245

[4]
Conditions | concentration in plasma [ng/mL]
3 h | 59
10 min | 126

OCC(Cl)(Cl)Cl [trichloroethanol (free)]
[8]
Conditions | concentration in blood [ng/mL]
0.2798 h | 3060
0.518 h | 2980
1.034 h | 2890
2.025 h | 2710
4.029 h | 2290
5.972 h | 2030
7.955 h | 1690
9.937 h | 1480
11.96 h | 1270
13.96 h | 1070
15.94 h | 1010
17.94 h | 738

[8], during exposure
Conditions | concentration in blood [ng/mL]
-58 s | 2860
-3.486 h | 220
-3.013 h | 632
-2.028 h | 1480
-0.9832 h | 2280

C=CCc1ccc(OC)c(OC)c1 [Methyleugenol]
Conditions | concentration in plasma [ng/mL]
[9], 0.5 h | 293
[9], 3 h | 21.9
[10], 0.5 h | 1330
[10], 0.75 h | 535
[11], 0.25 h | 8180
[11], 1.5 h | 878
[12], 2 min | 59100
[12], 6 h | 114

CC(C)[C@]12CC(=O)[C@H](C)[C@H]1C2 [alpha-Thujone]
Conditions | concentration in brain [ng/g] | concentration in plasma [ng/mL]
[13] | – | 186
[14] | 84.6 | –
[15] | 592 | –
[16] | 994 | –
[17] | – | 233
[18] | – | 11.3
[19] | – | 176
[20] | 359 | –
[21] | – | 162
[22] | 360 | –
[23] | – | 152

OCC(Cl)(Cl)Cl [trichloroethanol]
[24]
Conditions | amount in urine after dosing [mg]
1 h | 13
2 h | 11
4 h | 21.5
8 h | 36.3
12 h | 31.4
16 h | 26.7
24 h | 33.6
36 h | 39.7
48 h | 22.6
60 h | 17
72 h | 11.5
84 h | 6.52
96 h | 3.88
108 h | 6
120 h | 3.14
132 h | 2.17
144 h | 1.65
156 h | 0.88
168 h | 1.08
180 h | 1.17

O=S(=O)([O-])C(F)(F)C(F)(F)C(F)(F)C(F)(F)C(F)(F)C(F)(F)F.[K+] [Perfluorohexane-1-sulphonic acid – potassium salt]
Conditions | concentration in brain [ng/g] | concentration in kidney [ng/g] | concentration in liver [ng/g]
[25] | – | – | 1660
[26] | 834 | – | –
[27] | – | 25000 | –
[28] | – | – | 39800

c1ccncc1 [Pyridine]
Conditions | concentration in plasma [ng/mL]
[29] | 4760
[30] | 10100

[31]
Conditions | concentration in plasma [ng/mL]
0.5 h | 3170
6 h | 1620
